# Test results taken from ChEMBL document CHEMBL5620421, “2,6-Disubstituted 7-(naphthalen-2-ylmethyl)-7H-purines as a new class of potent antitubercular agents inhibiting DprE1” (Eur J Med Chem, 2023).
# Activity calls are given as the source filed them. No cut-off for these calls is given here.
# Tests used:
# [1] = tested on: Mycobacterium tuberculosis; assay: Antitubercular activity against Mycobacterium tuberculosis CNCTC My 331/88 (H37Rv) assessed as inhibition of bacterial growth measured after 14 days of incubation by Sulas semisynthetic medium based assay; type: functional; details: 336 h, time 14 day
# Procedure, shortened: (§1)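 Micromethod MIC in Sula's semisynthetic medium. MIC is the lowest concentration inhibiting >99% of the mycobacterial population. Isoniazid was the standard drug.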
# [2] = tested on: Mycobacterium tuberculosis; assay: Antitubercular activity against Mycobacterium tuberculosis CNCTC My 331/88 (H37Rv) assessed as inhibition of bacterial growth measured after 21 days of incubation by Sulas semisynthetic medium based assay; type: functional; details: 504 h, time 21 day; procedure, shortened: as §1
# Mycobacterium avium [3] = assay: Antitubercular activity against Mycobacterium avium CNCTC My 330/88 assessed as inhibition of bacterial growth measured after 14 days of incubation by Sulas semisynthetic medium based assay; type: functional; details: CNCTC My 330/88, 336 h, time 14 day
# Procedure, shortened: (§2)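 M. avium was tested by the micromethod in Sula's semisynthetic medium. Compounds in DMSO at 1000 to 0.5 μmol/L. Incubation at 37 °C, read at 14 and 21 days. MIC is the lowest concentration giving >99% growth inhibition.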
# Mycobacterium avium [4] = assay: Antitubercular activity against Mycobacterium avium CNCTC My 330/88 assessed as inhibition of bacterial growth measured after 21 days of incubation by Sulas semisynthetic medium based assay; type: functional; details: CNCTC My 330/88, 504 h, time 21 day; procedure, shortened: as §2
# Mycobacterium kansasii [5] = assay: Antitubercular activity against Mycobacterium kansasii CNCTC My 235/80 assessed as inhibition of bacterial growth measured after 7 days of incubation by Sulas semisynthetic medium based assay; type: functional; details: CNCTC My 235/80, 168 h, time 7 day
# Procedure, shortened: (§3)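 Micromethod in Sula's semisynthetic medium. MIC is the lowest concentration inhibiting >99% of the mycobacterial population. Isoniazid was the standard.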
# Mycobacterium kansasii [6] = assay: Antitubercular activity against Mycobacterium kansasii CNCTC My 235/80 assessed as inhibition of bacterial growth measured after 14 days of incubation by Sulas semisynthetic medium based assay; type: functional; details: CNCTC My 235/80, 336 h, time 14 day; procedure, shortened: as §3
# Mycobacterium kansasii [7] = assay: Antitubercular activity against Mycobacterium kansasii CNCTC My 235/80 assessed as inhibition of bacterial growth measured after 21 days of incubation by Sulas semisynthetic medium based assay; type: functional; details: CNCTC My 235/80, 504 h, time 21 day; procedure, shortened: as §3
# HepG2 = assay: Cytotoxicity against human HepG2 cells incubated for 24 hrs by MTT assay; type: functional, cell-based; details: HepG2, 24 h
# Procedure, shortened: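 HepG2 cells in DMEM with 10% FBS, seeded at 15 × 10³ cells/well and attached overnight. Exposed for 24 h to serial dilutions prepared from DMSO stocks, final DMSO ≤1%. Then given fresh medium with 0.5 mg/mL MTT for 1 h at 37 °C. Formazan dissolved in DMSO and read at 570 nm. IC50 from 4-parameter nonlinear regression; three independent experiments in triplicate, mean ± SD.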
# [8] = Selectivity index, ratio of IC50 for cytotoxicity against human HepG2 cells by MTT assay to MIC99 for antitubercular activity against Mycobacterium tuberculosis CNCTC My 331/88 (H37Rv) assessed as inhibition of bacterial growth measured after 14 days of incubation; type: functional; details: time 14 day
# Procedure, shortened: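 HepG2 cells, 15 × 10³/well, were attached overnight and exposed 24 h to serial dilutions (DMSO ≤1%). Read by MTT at 0.5 mg/mL for 1 h and 570 nm. IC50 from 4-parameter regression, three independent experiments in triplicate. SI is HepG2 IC50 divided by H37Rv MIC99.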
# Staphylococcus aureus [9] = assay: Antibacterial activity against Staphylococcus aureus C1947 assessed as inhibition of bacterial growth incubated for 24 to 48 hrs by microdilution broth method; type: functional, organism-based; details: time 24-48 hrs
# Procedure, shortened: (§4)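 Clinical isolates kept at –70 °C and subcultured twice on Mueller-Hinton agar, using the second subculture. Broth microdilution in Mueller-Hinton broth at pH 7.4 with two-fold serial compound dilutions and DMSO ≤1% final. Inoculum was 10 μL of a 1.5 × 10⁸ CFU/mL suspension. Incubated at 36 °C ± 1 °C and read at 24 h and 48 h. MIC taken as 95% growth inhibition.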
# Staphylococcus aureus [10] = assay: Antibacterial activity against methicilin-resistant Staphylococcus aureus C1923 assessed as inhibition of bacterial growth incubated for 24 to 48 hrs by microdilution broth method; type: functional, organism-based; details: time 24-48 hrs
# Procedure, shortened: (§5)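 Clinical isolates, stored at −70 °C, were passaged twice on Mueller-Hinton agar. Broth microdilution in Mueller-Hinton broth, pH 7.4, with twofold serial dilutions. DMSO was at most 1% final. Inoculum 1.5 × 10⁸ CFU/mL suspension. MIC is 95% growth inhibition, read after 24 and 48 h at 36 °C.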
# [11] = tested on: Staphylococcus epidermidis; assay: Antibacterial activity against Staphylococcus epidermidis C1936 assessed as inhibition of bacterial growth incubated for 24 to 48 hrs by microdilution broth method; type: functional, organism-based; details: time 24-48 hrs; procedure, shortened: as §4
# Enterococcus faecium = assay: Antibacterial activity against vancomycin-resistant Enterococcus faecium assessed as inhibition of bacterial growth incubated for 24 to 48 hrs by microdilution broth method; type: functional, organism-based; details: time 24-48 hrs; procedure, shortened: as §5
# Escherichia coli = assay: Antibacterial activity against Escherichia coli A1235 assessed as inhibition of bacterial growth incubated for 24 to 48 hrs by microdilution broth method; type: functional, organism-based; details: time 24-48 hrs; procedure, shortened: as §4
# Klebsiella pneumoniae [12] = assay: Antibacterial activity against ESBL negative Klebsiella pneumoniae C1950 assessed as inhibition of bacterial growth incubated for 24 to 48 hrs by microdilution broth method; type: functional, organism-based; details: time 24-48 hrs; procedure, shortened: as §4
# Klebsiella pneumoniae [13] = assay: Antibacterial activity against ESBL positive Klebsiella pneumoniae C1914 assessed as inhibition of bacterial growth incubated for 24 to 48 hrs by microdilution broth method; type: functional, organism-based; details: time 24-48 hrs; procedure, shortened: as §4
# Pseudomonas aeruginosa = assay: Antibacterial activity against multidrug-resistant Pseudomonas aeruginosa A1245 assessed as inhibition of bacterial growth incubated for 24 to 48 hrs by microdilution broth method; type: functional, organism-based; details: time 24-48 hrs; procedure, shortened: as §5
SMILES,MIC99 [1],MIC99 [2],MIC99 (Mycobacterium avium [3]),MIC99 (Mycobacterium avium [4]),MIC99 (Mycobacterium kansasii [5]),MIC99 (Mycobacterium kansasii [6]),MIC99 (Mycobacterium kansasii [7]),IC50 (HepG2),Selectivity Index [8],Activity (Staphylococcus aureus [9]),Activity (Staphylococcus aureus [10]),Activity [11],Activity (Enterococcus faecium),Activity (Escherichia coli),Activity (Klebsiella pneumoniae [12]),Activity (Klebsiella pneumoniae [13]),Activity (Pseudomonas aeruginosa)
CCCCNc1nc(N2CCOCC2)nc2ncn(Cc3ccc4ccccc4c3)c12,4 µM,4 µM,64 µM,125 µM,8 µM,8 µM,8 µM,30.8 µM,7.7,inactive,inactive,inactive,inactive,inactive,inactive,inactive,inactive
CCN(CC)c1nc2ncn(Cc3ccc4ccccc4c3)c2c(=O)[nH]1,> 500 µM,> 500 µM,> 500 µM,> 500 µM,> 500 µM,> 500 µM,> 500 µM,,,inactive,inactive,inactive,inactive,inactive,inactive,inactive,inactive
O=c1[nH]c(N2CCOCC2)nc2ncn(Cc3ccc(Cl)c(Cl)c3)c12,16 µM,32 µM,> 500 µM,> 500 µM,> 500 µM,> 500 µM,> 500 µM,> 125 µM,>7.8,inactive,inactive,inactive,inactive,inactive,inactive,inactive,inactive
CN(C)c1nc(N2CCOCC2)nc2ncn(Cc3ccc4ccccc4c3)c12,8 µM,16 µM,500 µM,500 µM,32 µM,64 µM,125 µM,55.9 µM,6.99,inactive,inactive,inactive,inactive,inactive,inactive,inactive,inactive
CNc1nc(N2CCOCC2)nc2ncn(Cc3ccc4ccccc4c3)c12,4 µM,4 µM,> 500 µM,> 500 µM,8 µM,8 µM,8 µM,58.8 µM,14.7,inactive,inactive,inactive,inactive,inactive,inactive,inactive,inactive
CN(c1nc2ncn(Cc3ccc4ccccc4c3)c2c(=O)[nH]1)C1CC1,16 µM,16 µM,> 500 µM,> 500 µM,125 µM,250 µM,500 µM,> 125 µM,>7.8,inactive,inactive,inactive,inactive,inactive,inactive,inactive,inactive
c1ccc2cc(Cn3cnc4nc(N5CCOCC5)nc(NC5CCCCC5)c43)ccc2c1,32 µM,64 µM,> 500 µM,> 500 µM,64 µM,125 µM,250 µM,18.9 µM,0.59,inactive,inactive,inactive,inactive,inactive,inactive,inactive,inactive
Clc1nc(N2CCOCC2)nc2ncn(Cc3ccc4ccccc4c3)c12,16 µM,16 µM,> 500 µM,> 500 µM,16 µM,32 µM,64 µM,65.6 µM,4.09,inactive,inactive,inactive,inactive,inactive,inactive,inactive,inactive
CSc1nc(N2CCOCC2)nc2ncn(Cc3ccc4ccccc4c3)c12,8 µM,8 µM,> 500 µM,> 500 µM,32 µM,64 µM,64 µM,42.4 µM,5.3,inactive,inactive,inactive,inactive,inactive,inactive,inactive,inactive
CC(C)c1ccc(Cn2cnc3nc(N4CCOCC4)[nH]c(=O)c32)cc1,16 µM,32 µM,> 500 µM,> 500 µM,> 500 µM,> 500 µM,> 500 µM,> 125 µM,>7.8,inactive,inactive,inactive,inactive,inactive,inactive,inactive,inactive
CCSc1nc(N2CCOCC2)nc2ncn(Cc3ccc4ccccc4c3)c12,4 µM,4 µM,> 500 µM,> 500 µM,32 µM,64 µM,125 µM,64.2 µM,16.1,inactive,inactive,inactive,inactive,inactive,inactive,inactive,inactive
CCNc1nc(N2CCOCC2)nc2ncn(Cc3ccc4cc(F)ccc4c3)c12,4 µM,8 µM,> 500 µM,> 500 µM,16 µM,16 µM,16 µM,40.7 µM,10.18,inactive,inactive,inactive,inactive,inactive,inactive,inactive,inactive
